# Published values pooled from the literature.
# Read-out: cell growth or viability
Compound,cell line,assay,setting,CC50
COC(=O)c1c(C)ncn1CC(c1c[nH]c2ccccc12)c1c[nH]c2ccccc12,HaCaT,MTS,24 h,> 20 µM
Cc1cn([C@H]2C[C@H](N=[N+]=[N-])[C@@H](CO)O2)c(=O)[nH]c1=O,CEM-GFP,MTT,48 h,> 200 µg/mL
O=C(N[C@@H](Cc1ccccc1)C(=O)c1ncc(-c2ccccc2)s1)[C@H](Cc1ccccc1)NC(=O)N1CCOCC1,MRC-5 SV2,,,> 64 µM
N=C(N)c1ccc(/N=N/Nc2ccc(C(=N)N)cc2)cc1,MRC-5 SV2,resazurin,72 h,> 64 µM
C[C@@H]1O[C@@H](OC[C@H]2O[C@@H](Oc3c(-c4ccc(O)c(O)c4)oc4cc(O)cc(O)c4c3=O)[C@H](O)[C@@H](O)[C@@H]2O)[C@H](O)[C@H](O)[C@H]1O,CEM-GFP,MTT,48 h,> 250 µg/mL
CCOC(=O)c1cn(CC(c2cn(C)c3ccc(C)cc23)c2cn(C)c3ccc(C)cc23)c(C)c1C(=O)OC,HaCaT,MTS,24 h,> 20 µM
Cc1ncnc2c1c(SC(F)(F)F)cn2[C@@H]1O[C@H](CO)[C@@H](O)[C@H]1O,MRC-5 SV2,resazurin,72 h,36.8 µM
O=C(N[C@@H](Cc1ccccc1)C(=O)c1ncc(-c2ccccc2)o1)[C@H](Cc1ccccc1)NC(=O)N1CCOCC1,MRC-5 SV2,,,> 64 µM
Cc1ccc(C(=O)Nc2ccc(S(=O)(=O)O)c3cc(S(=O)(=O)O)cc(S(=O)(=O)O)c23)cc1NC(=O)c1cccc(NC(=O)Nc2cccc(C(=O)Nc3cc(C(=O)Nc4ccc(S(=O)(=O)O)c5cc(S(=O)(=O)O)cc(S(=O)(=O)O)c45)ccc3C)c2)c1,MRC-5 SV2,resazurin,72 h,> 64 µM
O=C(N[C@@H](Cc1ccccc1)C(=O)c1cn(COCc2ccccc2)nn1)[C@H](Cc1ccccc1)NC(=O)N1CCOCC1,MRC-5 SV2,,,> 64 µM
CCCCCCCCCCCCCCCCOP(=O)([O-])OCC[N+](C)(C)C,HaCaT,MTS,24 h,> 20 µM
